The record followed here is ChEMBL document CHEMBL2029211, “From a marine neuropeptide to antimicrobial pseudopeptides containing aza-β(3)-amino acids: structure and activity” (J Med Chem, 2012).

Series [1] relates to Enterococcus faecalis. Kind of series: Antibacterial activity against Enterococcus faecalis after 20 hrs by liquid growth inhibition assay. In kind it is functional. The method, boiled down: (§1)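 Bacteria grown in brain heart infusion and challenged at mid-log phase (starting D600 = 0.001) with water-dissolved peptides at final 20–640 μg.mL-1. After 20 h at 30°C, OD at 595 nm was read. MIC is the lowest concentration giving complete (100%) growth inhibition.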

Series [2] relates to Priestia megaterium. Kind of series: Antibacterial activity against Bacillus megaterium after 20 hrs by liquid growth inhibition assay. It is filed as functional. An outline of the steps: (§2)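 Liquid growth inhibition with peptides dissolved in distilled water, final 20–640 μg.mL-1, added to mid-log bacteria at starting D600 = 0.001. Standard strains in poor broth (1% peptone, 0.5% NaCl, pH 7.5); pathogenic strains in poor broth plus 0.3% beef extract. Incubated 20 h at 30°C; growth read as OD at 595 nm; MIC taken as lowest concentration giving 100% inhibition.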

For series [3], the system named is Vibrio harveyi. Kind of series: Antibacterial activity against Vibrio harveyi after 20 hrs by liquid growth inhibition assay. It is filed as functional. The method, boiled down: (§3)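 Vibrios cultured in saline poor broth (1% peptone, 1.5% NaCl, pH 7.2), diluted from mid-log phase to starting D600 = 0.001, then exposed to water-dissolved peptides at final 20–640 μg.mL-1. Incubated 20 h at 18°C; OD read at 595 nm. MIC is the lowest concentration giving 100% inhibition.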

Series [4] concerns Escherichia coli. As to the kind of experiment: Antibacterial activity against Escherichia coli after 20 hrs by liquid growth inhibition assay. It is filed as functional. An outline of the steps: as §2
Series [5] relates to Klebsiella pneumoniae. Kind of series: Antibacterial activity against Klebsiella pneumoniae after 20 hrs by liquid growth inhibition assay. It is filed as functional. The method, boiled down:
as §2

In series [6] the test system is Vibrio splendidus. As to the kind of experiment: Antibacterial activity against Vibrio splendidus after 20 hrs by liquid growth inhibition assay. It is filed as functional. An outline of the steps:
as §3

The test system of series [7] is Listeria monocytogenes. Kind of series: Antibacterial activity against Listeria monocytogenes after 20 hrs by liquid growth inhibition assay. It is filed as functional. The method, boiled down:
as §1

For series [8], the system named is Vibrio alginolyticus. Kind of series: Antibacterial activity against Vibrio alginolyticus after 20 hrs by liquid growth inhibition assay. It is filed as functional. The method, boiled down:
as §3

The test system of series [9] is Salmonella typhimurium. Kind of series: Antibacterial activity against Salmonella typhimurium after 20 hrs by liquid growth inhibition assay. It is filed as functional, Salmonella enterica subsp. enterica serovar Typhimurium. An outline of the steps: as §2
Series [10] has as its system Staphylococcus aureus. Kind of series: Antibacterial activity against Staphylococcus aureus after 20 hrs by liquid growth inhibition assay. It is filed as functional. An outline of the steps: as §2
In series [11] the test system is Vibrio aestuarianus. As to the kind of experiment: Antibacterial activity against Vibrio aestuarianus after 20 hrs by liquid growth inhibition assay. In kind it is functional. The method, boiled down:
as §3

Series [12] in a line: (§4) Cytotoxicity against CHOK1 cells assessed as cell viability at 640 ug/ml after 36 hrs by MTT assay. In kind it is cell-based, Cricetulus griseus, CHO-K1. Conditions: chinese hamster, CHO-K1 cells; read-out: Activity. The method, boiled down:
(§5)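 CHO-K1 cells (1.34×10^4/well) in Ham F12 with L-glutamine and 10% foetal calf serum were preincubated 6 h at 37 °C, 5% CO2. Peptides in PBS were added at final 20–640 μg.mL−1 for 36 h. Viability was read by MTT reduction at 570 nm, with PBS as 100% and 1% Triton X-100 as 0% viability; triplicates.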
On the technique in general: Tetrazolium dyes change colour on reduction, which living cells bring about.

For series [13], the system named is Pseudomonas aeruginosa. As to the kind of experiment: Antibacterial activity against Pseudomonas aeruginosa after 20 hrs by liquid growth inhibition assay. It is filed as functional. An outline of the steps:
as §2

Series [14] is described as follows: Toxicity in rabbit erythrocytes assessed as hemolysis up to 320 ug/ml. It is filed as cell-based, Oryctolagus cuniculus, Erythrocyte. Conditions: read-out: Activity. An outline of the steps:
(§6)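 Freshly isolated rabbit erythrocytes were incubated 1 h at 37°C with peptide in PBS at 20 to 320 μg.mL−1. Supernatant OD was read at 415 nm, with PBS as zero and 1% Triton X-100 as 100% hemolysis; triplicate for each concentration and control.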

Series [15] is described as follows: Ratio of toxicity in CHOK1 cells to MIC for Listeria monocytogenes. It is filed as functional, CHO-K1.
Series [16] can be described thus: Toxicity in rabbit erythrocytes assessed as hemolysis. In kind it is cell-based, Oryctolagus cuniculus, Erythrocyte. Conditions: read-out: HD50 (the source's name). The method, boiled down:
as §6

The test system of series [17] is CHO-K1. As to the kind of experiment: Cytotoxicity against CHOK1 cells assessed as cell viability up to 40 ug/ml after 36 hrs by MTT assay. It is filed as cell-based, Cricetulus griseus. Conditions: chinese hamster, cho-k1, 36 h. The method, boiled down:
as §5

Series [18] can be described thus: Ratio of toxicity in CHOK1 cells to MIC for Salmonella typhimurium. It is filed as functional, CHO-K1.
The nature of series [19]: Ratio of toxicity in CHOK1 cells to MIC for Staphylococcus aureus. It is filed as functional, CHO-K1.
A short description of series [20]: Ratio of HD50 for rabbit erythrocytes to MIC for Staphylococcus aureus. In kind it is functional.
The subject of series [21] is CHO-K1. The description is as §4. It is filed as cell-based, Cricetulus griseus. Conditions: chinese hamster, cho-k1, 36 h. The method, boiled down: as §5
A short description of series [22]: Cytotoxicity against CHOK1 cells assessed as cell viability at 160 ug/ml after 36 hrs by MTT assay. It is filed as cell-based, Cricetulus griseus. Conditions: chinese hamster, CHO-K1 cells; read-out: Activity. The method, boiled down: as §5
The mark [23] stands for this setting: Salmonella enterica subsp. enterica serovar Typhimurium.

In brackets after ≈: the same amount, converted by molar mass. Activity calls are given as the source filed them. No cut-off for these calls is given here. Starred links: 1 amine or outer side, 2 acyl side, 3 side chain; linkers in the order of their positions; H or OH if unused. Non-standard residues stand in square brackets, D forms with d. Residues, ends and D or L forms follow the SMILES beside them. *: point of attachment. azaβ3(1Nal) = O=C(CN(Cc1cccc2ccccc12)N[*:1])[*:2]; X2 = O=C(CN(Cc1ccc2ccccc2c1)N[*:1])[*:2]; X1 = NC(=O)CN(Cc1cccc2ccccc12)N*; X3 = NC(=O)CN(Cc1ccc2ccccc2c1)N*; X4 = NCCCCN(CC(=O)[*:2])N[*:1]

The term MIC denotes the least concentration at which growth counts as inhibited. Take `CC(C)C[C@H](NC(=O)CN(Cc1ccc2ccccc2c1)NC(=O)[C@H](C)NC(=O)[C@H](CCCCN)NC(=O)CNC(=O)[C@H](CO)NC(=O)[C@H](CC(C)C)NC(=O)[C@H](C)N)C(=O)N[C@@H](CCCNC(=N)N)C(=O)NN(CC(N)=O)Cc1ccc2ccccc2c1` (H-ALSGKA[X2]LR-X3): the minimal inhibitory concentration (MIC) was over 640 µg/mL in series [1]; 80 µg/mL (≈ 64.6 µM) in [2]; 640 µg/mL (≈ 517 µM) in [3]; 160 µg/mL (≈ 129 µM) in series [4]; over 640 µg/mL in [5]; 640 µg/mL (≈ 517 µM) in series [6]. Also, the MIC in [7] is 160 µg/mL (≈ 129 µM); in series [8] it was over 640 µg/mL; in [9] (Salmonella enterica), 160 µg/mL (≈ 129 µM); in series [10] it was 40 µg/mL (≈ 32.3 µM); in [11], 80 µg/mL (≈ 64.6 µM); in [13] it was 320 µg/mL (≈ 258 µM). Also, in series [12], the viability at 36 h, 640 ug/ml amounted to 47%.
For `CC(C)C[C@H](NC(=O)CN(Cc1ccc2ccccc2c1)NC(=O)[C@H](C)NC(=O)[C@H](CCCCN)NC(=O)CNC(=O)[C@H](CO)NC(=O)[C@H](CC(C)C)NC(=O)[C@H](C)N)C(=O)N[C@@H](CCCNC(=N)N)C(=O)N[C@@H](Cc1ccccc1)C(N)=O` (H-ALSGKA[X2]LRF-NH2), the minimal inhibitory concentration (MIC) in [1] is over 640 µg/mL; in [2], 80 µg/mL (≈ 68.2 µM); in series [3], 40 µg/mL (≈ 34.1 µM); in [4], 320 µg/mL (≈ 273 µM); in series [6], 20 µg/mL (≈ 17 µM); in [7], 80 µg/mL (≈ 68.2 µM). The MIC in series [8] came to 80 µg/mL (≈ 68.2 µM); in series [9] (Salmonella enterica) it was 80 µg/mL (≈ 68.2 µM); in series [10], 80 µg/mL (≈ 68.2 µM); in [11] it was 40 µg/mL (≈ 34.1 µM); in series [13] it was 160 µg/mL (≈ 136 µM). The hemolysis in [14] worked out at 5%. The MIC result in series [5] is “inactive”.
For the molecule `CC(C)C[C@H](NC(=O)CN(Cc1cccc2ccccc12)NC(=O)[C@H](C)NC(=O)[C@H](CCCCN)NC(=O)CNC(=O)[C@H](CO)NC(=O)[C@H](CC(C)C)NC(=O)[C@H](C)N)C(=O)N[C@@H](CCCNC(=N)N)C(=O)NN(CC(N)=O)Cc1cccc2ccccc12` (H-ALSGKA[azaβ3(1Nal)]LR-X1), the MIC in [1] is over 640 µg/mL; in series [2], 20 µg/mL (≈ 16.1 µM); in series [3] it was 640 µg/mL (≈ 517 µM); in [4] it was 40 µg/mL (≈ 32.3 µM); in [6], 320 µg/mL (≈ 258 µM); in series [7], 80 µg/mL (≈ 64.6 µM). Further, the MIC in series [8] was over 640 µg/mL; in series [9] (Salmonella enterica) it was 80 µg/mL (≈ 64.6 µM); in [10] it was 20 µg/mL (≈ 16.1 µM); in series [11], 80 µg/mL (≈ 64.6 µM); in series [13], 160 µg/mL (≈ 129 µM). Besides, the Ratio in [15] is listed as 8; in series [18], 8; in [19] it was 32; in series [20], 10. The HC50 in series [16] turned out to be 200 µg/mL. In series [5], the MIC result was “inactive”. In addition, the results for the Activity entry in [17] and in series [21] were “Non-toxic” and “Toxic”, respectively. In [22], the viability at 36 h, 160 ug/ml was found to be 78%.
As to `CC(C)C[C@H](NC(=O)[C@H](C)N)C(=O)N[C@@H](CO)C(=O)NCC(=O)NN(CCCCN)CC(=O)N[C@@H](C)C(=O)N[C@@H](Cc1ccccc1)C(=O)N[C@@H](CC(C)C)C(=O)N[C@@H](CCCNC(=N)N)C(=O)N[C@@H](Cc1ccccc1)C(N)=O` (H-ALSG[X4]AFLRF-NH2), the MIC result in series [1], in series [2], in [3], in series [4], in [5] and in [7] was “inactive” each time. In addition, the MIC entry in series [8], in series [9] (setting [23]), in [10] and in series [11] was “inactive” throughout. In addition, the MIC in [6] was 320 µg/mL (≈ 285 µM); in series [13] it was over 640 µg/mL.
`CC1(C)S[C@@H]2[C@H](NC(=O)[C@H](N)c3ccccc3)C(=O)N2[C@H]1C(=O)O` [AMPICILLIN]: the MIC in series [1] is 5 µg/mL (≈ 14.3 µM); in series [2] it was 20 µg/mL (≈ 57.2 µM); in series [3], over 320 µg/mL; in series [4], 5 µg/mL (≈ 14.3 µM); in [5], 5 µg/mL (≈ 14.3 µM); in [6], 10 µg/mL (≈ 28.6 µM). Also, the MIC in series [7] is 5 µg/mL (≈ 14.3 µM); in [8], over 320 µg/mL; in series [9] (Salmonella enterica) it was 5 µg/mL (≈ 14.3 µM); in series [10], 5 µg/mL (≈ 14.3 µM); in series [11] it was 5 µg/mL (≈ 14.3 µM); in series [13] it was 320 µg/mL (≈ 916 µM).
H-ALSGDAFLRF-NH2: the MIC entry in series [1], in [5], in series [7], in series [9] (setting [23]), in series [10] and in [13] was “inactive” throughout. Moreover, the MIC was 640 µg/mL in [2]; over 640 µg/mL in [3]; 640 µg/mL in series [4]; 320 µg/mL in series [6]; 320 µg/mL in series [8]; 640 µg/mL in [11].
As for H-ALSGKAFLRF-NH2, the MIC result in [1] and in [7] was “inactive” throughout. Also, the MIC in series [2] was 80 µg/mL; in [3], 320 µg/mL; in [4], 80 µg/mL; in series [5], over 640 µg/mL; in [6], 40 µg/mL; in series [8] it was 320 µg/mL. For the same molecule, the MIC in series [9] (Salmonella enterica) came to 320 µg/mL; in [10], 320 µg/mL; in series [11] it was 80 µg/mL; in [13] it was 640 µg/mL. Moreover, in series [14], the hemolysis was under 1.5%. The viability at 36 h, 640 ug/ml in series [12] was found to be 87%.
